From ChEMBL document CHEMBL5375998, “New Genetically Engineered Derivatives of Antibacterial Darobactins Underpin Their Potential for Antibiotic Development” (J Med Chem, 2023)
In brackets after ≈: the same amount, converted by molar mass.

Columns and labels:
[1] = Binding affinity to Escherichia coli N-terminal 6 his tagged BamA barrel domain (421 to 810 residues) assessed as dissociation constant measured after 15 mins by microscale thermophoresis analysis
In short: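 Microscale thermophoresis with E. coli BamA at 50 nM in 50 mM HEPES pH 7.6, 5 mM MgCl2, 0.05% Tween. Ligand stock was in water and diluted in HEPES buffer. It was tested from the highest soluble concentration, mostly 2 mM, in 1:1 serial dilution over 16 samples. A labeling/fluorescence pretest was run for each sample.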

[2] = test system: Pseudomonas aeruginosa; test: Antibacterial activity against multidrug resistant Pseudomonas aeruginosa 84389 clinical isolate assessed as reduction in bacterial growth measured after 24 hrs; type: functional
[3] = test system: Pseudomonas aeruginosa; test: Antibacterial activity against Pseudomonas aeruginosa PA14 DSM 19882 assessed as reduction in bacterial growth measured after 24 hrs; conditions: PA14 DSM 19882, 24 h
[4] = test system: Acinetobacter baumannii; test: Antibacterial activity against Acinetobacter baumannii NCTC 13301 assessed as reduction in bacterial growth measured after 24 hrs; type: functional
[5] = test system: Acinetobacter baumannii; test: Antibacterial activity against Acinetobacter baumannii ATCC 17978 assessed as reduction in bacterial growth measured after 24 hrs; type: functional
[6] = test system: Acinetobacter baumannii; test: Antibacterial activity against Acinetobacter baumannii DSM-30007 assessed as reduction in bacterial growth measured after 24 hrs; type: functional
[7] = test system: Pseudomonas aeruginosa; test: Antibacterial activity against multidrug resistant Pseudomonas aeruginosa 83979 clinical isolate assessed as reduction in bacterial growth measured after 24 hrs; type: functional

| SMILES | Kd [1] [µM] | MIC [2] [µg/mL] | MIC [3] [µg/mL] | MIC [4] [µg/mL] | MIC [5] [µg/mL] | MIC [6] [µg/mL] | MIC [7] [µg/mL] |
| --- | --- | --- | --- | --- | --- | --- | --- |
| C[C@@H](O)[C@@H]1NC(=O)[C@H]2NC(=O)[C@H](CC(N)=O)NC(=O)[C@@H](N)Cc3c[nH]c4c(cccc34)O[C@@H]2c2c[nH]c3cc(ccc23)[C@H](CCCN)[C@@H](C(=O)N[C@@H](CCC(N)=O)C(=O)N[C@@H](Cc2c[nH]c3ccccc23)C(=O)O)NC1=O | 2.2 | – | – | – | – | – | – |
| N=C(N)NCCC[C@H](NC(=O)[C@H]1NC(=O)[C@H](CO)NC(=O)[C@H]2NC(=O)[C@H](CCC(N)=O)NC(=O)[C@@H](N)Cc3c[nH]c4c(cccc34)O[C@@H]2c2c[nH]c3cc(ccc23)[C@@H]1CCCN)C(=O)N[C@@H](Cc1c[nH]c2ccccc12)C(=O)O | – | 16 (≈ 14.7 µM) | 16 (≈ 14.7 µM) | 8 (≈ 7.35 µM) | 16 (≈ 14.7 µM) | 2 (≈ 1.84 µM) | 8 (≈ 7.35 µM) |
| C[C@@H](O)[C@@H]1NC(=O)[C@H]2NC(=O)[C@H](CC(=O)O)NC(=O)[C@@H](N)Cc3c[nH]c4c(cccc34)O[C@@H]2c2c[nH]c3cc(ccc23)[C@H](CCCN)[C@@H](C(=O)N[C@@H](CCCNC(=N)N)C(=O)N[C@@H](Cc2c[nH]c3ccccc23)C(=O)O)NC1=O | 22.6 | – | – | – | – | – | – |
